An excerpt weighted towards active compounds, which were near 3.8% of everything screened.
OX1R antag-1 = blocks the human orexin 1 receptor; O43613; actives 1.8% (n = 330,000); inhibition, % at 6.6 µM; OX1R-expressing cells, FRET antagonist read-out; in the data active = inhibition mostly above about 38%, no sharp cut-off; inactive = mostly below about 40%;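 note: 0% = agonist challenge alone and 100% = reference antagonist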
Target sequence (O43613 whole entry, looked up): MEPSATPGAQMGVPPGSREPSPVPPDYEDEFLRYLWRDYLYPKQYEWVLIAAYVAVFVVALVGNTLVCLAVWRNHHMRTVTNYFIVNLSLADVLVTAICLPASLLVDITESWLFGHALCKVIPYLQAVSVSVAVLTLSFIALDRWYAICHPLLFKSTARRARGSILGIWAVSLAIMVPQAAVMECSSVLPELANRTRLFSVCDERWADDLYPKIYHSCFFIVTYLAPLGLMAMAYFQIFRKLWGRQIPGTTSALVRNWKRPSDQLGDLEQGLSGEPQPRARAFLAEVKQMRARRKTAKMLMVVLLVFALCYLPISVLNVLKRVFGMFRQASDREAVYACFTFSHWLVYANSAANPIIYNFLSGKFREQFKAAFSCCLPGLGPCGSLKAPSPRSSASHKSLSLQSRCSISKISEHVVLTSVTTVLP
CHO parental Ca = counter-screen for OX1R antagonists: effect in parental CHO cells | parental CHO-K1, ATP-induced calcium, Fluo-8 fluorescence | inhibition, % at 5.6 µM | actives 0.63% (n = 330,000) | AID 463079;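 active = inhibition above that plate's mean sample inhibition plus 3 SD, cut at about 26% in these data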;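 note: 0% = ATP-challenged DMSO wells and 100% = DMSO wells without ATP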
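Material: Parental CHO cells | Reagent: ATP | Compound dosing: Single nominal dose of 5.6 µM per compound | Detection: Intracellular calcium via Fluo-8 no-wash fluorescent dye | Read-out: % inhibition of ATP-induced calcium mobilization | Benchmarks: Low control ATP plus DMSO, high control DMSO only | Replicates: Singlicate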
MPTP inh = permeability transition pore inhibition; isolated mouse mitochondria, Ca2+ swelling absorbance, 30 min; inhibition, % at 10 µM; actives 1.4% (n = 360,000);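 active = inhibition of 50% or more, scaled per plate between neutral and stimulator controls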;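 note: 0% = DMSO wells given calcium and 100% = 1 mM EGTA wells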
GPR7 antagonist = blocks human GPR7 receptor signaling. P48145. GPR7-expressing cells, fluorescence antagonist assay. inhibition, % at 4.4 µM. actives 1.1% (n = 290,000); in the data active = inhibition above about 16%, passing the limit was not always enough;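 note: cells stimulated with the agonist NPW; 0% = agonist with vehicle and 100% = vehicle without agonist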
OX1R antag-2 = antagonists of human orexin 1 receptor; CHO/OX1R cells, Fluo-8 calcium fluorescence, orexin A; inhibition, % at 5 µM; actives 0.43% (n = 330,000); AID 434989;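 active = inhibition above its plate's threshold, mean inhibition of all tested compounds on the plate plus 3 SD, cut at about 37% in these data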;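 note: 0% = orexin A challenge wells and 100% = SB-334867-A antagonist wells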
The depositor's hits bear a star; · = no result given.

SMILES	OX1R antag-1	CHO parental Ca	MPTP inh	GPR7 antagonist	OX1R antag-2
CC1(S(=O)(=O)O)CC(=O)c2ccccc2C1=O (stereo not given)	60.1*	-1.7	-0.5	-8.1	-2.2
NC(=O)COn1c(SCC(N)=O)nc2ccccc2c1=O	3.3	-4.3	2.0	-3.9	-6.2
CSc1nc(O)c(N=Nc2ccc(F)cc2F)c(=O)[nH]1	45.1*	-5.2	-0.3	-0.3	-12.0
CNC(=O)Nc1cccc(C(F)(F)F)c1	11.4	-6.6	4.9	-19.0	-6.7
COc1ccc(NC(=O)c2ccc3ccccc3c2)cc1	11.1	42.1*	0.9	14.2	-2.7
Cn1cc(CN2CCCC(C(=O)Nc3cccc(-n4cccn4)c3)C2)cn1 (stereo not given)	1.7	-23.6	-3.2	0.2	-20.5
O=C1N=c2ccccc2=C1c1sc(Nc2cccc(O)c2)nc1O	54.3*	-8.9	1.9	18.6	1.0
O=C(NCCN1CCC(n2c(=O)[nH]c3ccccc32)CC1)c1ccc(F)c(F)c1	·	·	-2.2	·	·
Cc1[nH]c(=O)[nH]c(=O)c1/C=N/NC(=O)[C@H](C)N	6.3	0.3	0.0	-16.0	0.8
C[C@@H]1CCCCCCCCC(=O)OCCN(C(=O)OC(C)(C)C)[C@H](C)CCCCCCCCC(=O)OCCN(C(=O)OC(C)(C)C)[C@H](C)CCCCCCCCC(=O)OCCN(C(=O)OC(C)(C)C)[C@H](C)CCCCCCCCC(=O)OCCN1C(=O)OC(C)(C)C	2.8	1.4	-2.7	·	-19.5
COc1cc(S(=O)(=O)NCc2ccncc2)ccc1Br	7.9	30.8*	24.1	3.0	11.3
CC(C)(C)NCCOCCOc1ccc(Cl)cc1C(C)(C)C	7.1	-6.8	0.0	8.6	-19.0
COCCNc1nc(-c2cc(C)c(C)cc2C)cs1	13.4	-14.6	1.7	-4.3	-26.6
Cc1ccccc1CS(=O)(=O)c1cn(CC(=O)N2CCOCC2)c2ccccc12	13.7	-10.4	-1.4	-20.2	-1.6
OC(CNCCC1C=Nc2ccccc21)Cn1c2ccc(Cl)cc2c2cc(Cl)ccc21 (stereo not given)	3.0	55.7*	3.3	5.8	39.2
COc1cc(SC#N)ccc1N=Cc1c(C)[nH]n(-c2ccc(C)c(C)c2)c1=O	-2.9	96.2*	4.2	0.3	96.3*
COc1ccccc1CNC(=S)Nc1ccc(F)cc1	-3.1	-6.6	-0.5	1.9	-17.3
COc1ccc(OC)c(-n2c(SCC(=O)N3CCc4ccccc43)nc3c(c2=O)SCC3)c1	39.0*	-12.2	-0.5	-1.8	-17.9
CN(C)c1ccc(C(CNS(=O)(=O)c2ccc3ccccc3c2)N2CCOCC2)cc1 (stereo not given)	17.4	-14.4	-0.5	·	-28.8
COCc1[nH]nc2c1C(c1cc(OC)c(O)c(OC)c1)C(C#N)=C(N)O2 (stereo not given)	75.9*	-6.4	-1.1	0.5	-5.8
Oc1ccc(Cl)cc1C=Nc1ccc2c3c(cccc13)CC2	13.1	59.4*	3.8	4.4	62.2*
CCc1ccc(CNC(=O)CCn2ccc3cc(S(=O)(=O)N4CCCC4)ccc32)cc1	2.9	2.2	-1.2	11.0	-19.1
O=C(CC(CC(=O)c1ccc(Br)cc1)c1cccnc1)c1ccc(Br)cc1	13.9	-3.9	24.5	-15.8	-16.5
O=C(COc1ccccc1)Nc1ccc(S(=O)(=O)N2CCCC2)cc1	7.4	-2.2	-1.1	16.8*	-0.6
Cc1ccc(C(=O)NC2CCCC2)s1	-1.8	-2.0	0.0	-11.7	-3.0
SMILES	OX1R antag-1	CHO parental Ca	MPTP inh	GPR7 antagonist	OX1R antag-2
O=S(=O)(Nc1ccccc1Cl)c1ccc(NS(=O)(=O)c2cccs2)cc1	7.8	1.0	-3.0	5.1	-5.3
COc1ccc(OC)c(NS(=O)(=O)c2ccc(Br)s2)c1	33.4	38.3*	·	-1.4	-2.7
Cc1[nH]c2ccccc2c1/C=N/NC(=O)c1cc(C(C)(C)C)[nH]n1	38.1*	-6.3	0.7	-3.5	-15.4
O=C(CN1C(=O)NC(c2ccccc2)(c2ccccc2)C1=O)NCc1ccc(F)cc1	40.5*	-20.9	-1.2	·	21.4
CCOc1ccc(CCNC(=O)COC(=O)CSc2ccc(C)cc2)cc1OCC	·	·	-0.5	·	·
CC(=O)Oc1ccc(/C=C2/Oc3ccccc3C2=O)cc1	6.2	49.3*	10.5	-1.3	35.4
Cc1[nH]c2ccccc2c1/C=N/NC(N)=S	-1.3	-3.5	2.1	-4.7	-1.1
O=C(O)c1cc2ccccc2c(N=Nc2cccnc2)c1O	73.6*	-8.3	1.4	-16.6	-12.5
Nn1c(Cc2ccccc2)nc2cc(Cl)ccc2c1=O	3.0	7.7	1.3	-10.1	-3.4
Fc1ccc(-c2ccc3c(c2)C2CC3CCN2Cc2ccc3c(c2)OCO3)cc1 (stereo not given)	·	·	0.4	·	·
CCOc1ccccc1NC(=O)C1CCCN(S(=O)(=O)c2cccc3cccnc23)C1 (stereo not given)	38.2*	-32.0	-2.1	-9.4	-22.9
COc1cccc(-c2cc(C(F)(F)F)n3ncc(C(=O)O)c3n2)c1	51.0*	-5.3	-0.7	2.3	-24.4
CC(OC(=O)c1ccc([N+](=O)[O-])s1)C(=O)NC1CCCCC1C (stereo not given)	38.0*	-16.9	0.2	·	-5.3
Cn1c(=O)c2c(ncn2CC(=O)OCCCC(=O)c2ccc(Br)cc2)n(C)c1=O	17.8	34.7*	32.6	·	38.4
O=C(NCc1ccc(Cl)c(Cl)c1)c1cc(C2CCCCN2C(=O)CCc2ccccc2)on1 (stereo not given)	·	·	2.5	·	·
CCOC(=O)Cc1csc(SCC(=O)Nc2cc(Cl)ccc2Oc2ccccc2)n1	53.8	62.0*	-0.1	5.9	61.0*
Cc1cccc(/C=C/c2onc(C)c2[N+](=O)[O-])n1	65.3*	-10.8	·	·	-12.3
Cc1ccc(-c2nnc(Nc3ccc4c(c3)OCO4)c3ccccc23)cc1S(=O)(=O)NC(C)C	38.0	31.1*	-0.5	-2.2	37.7
COc1ccc(Cl)cc1NC(=O)c1cc(-c2ccccc2O)n[nH]1	30.2	6.7	21.4	-1.7	0.6
CCOc1ccc(N2C(=O)CC(NCCc3c[nH]c4ccccc34)C2=O)cc1 (stereo not given)	61.4*	-7.4	-0.1	-0.7	14.0
Cc1ccccc1NS(=O)(=O)c1ccc(NC(=O)CSCc2ccc(Br)cc2)cc1	23.1	30.8*	20.2	17.9	14.5
CNc1cc(CSC)nc(SCc2ccc(Cl)c(Cl)c2)n1	49.3*	-16.8	7.3	-3.6	55.1*
CCn1c(/C=C/c2ccccc2[N+](=O)[O-])nc2ccccc2c1=O	52.5*	-13.8	0.2	-19.2	-8.4
Cc1ccn2c(NC(=O)C(C)(C)Oc3ccc(Cl)cc3)c(-c3cccs3)nc2c1	32.8	-37.5	1.2	-6.2	-38.3
Cc1c(NC(=O)COC(=O)CSc2ccc(C(N)=O)cc2[N+](=O)[O-])c(=O)n(-c2ccccc2)n1C	71.3*	-4.2	-0.5	7.3	1.6
O=c1[nH]cnc2ncc(-c3ccc(O)cc3)nc12	59.6*	-9.0	-0.4	·	0.7
N#Cc1c(NC(=O)CSc2ncn[nH]2)sc2c1CCCC2	7.6	-8.1	5.6	0.7	0.1
